Compound activity deposited in PubChem BioAssay by several laboratories.
FLuc stim CS – firefly luciferase counter-screen for stimulation assays. P08659. activation factor at 10 µM. 200,000 tested, under 10 active. ATPlite luciferase biochemical, luminescence, 10 min; 0 = ATP-free wells, 1 = DMSO control;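 active means luciferase activation factor, scaled between plate controls, of at least 2 with compound at 10 µM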
Target sequence (P08659 whole entry, looked up): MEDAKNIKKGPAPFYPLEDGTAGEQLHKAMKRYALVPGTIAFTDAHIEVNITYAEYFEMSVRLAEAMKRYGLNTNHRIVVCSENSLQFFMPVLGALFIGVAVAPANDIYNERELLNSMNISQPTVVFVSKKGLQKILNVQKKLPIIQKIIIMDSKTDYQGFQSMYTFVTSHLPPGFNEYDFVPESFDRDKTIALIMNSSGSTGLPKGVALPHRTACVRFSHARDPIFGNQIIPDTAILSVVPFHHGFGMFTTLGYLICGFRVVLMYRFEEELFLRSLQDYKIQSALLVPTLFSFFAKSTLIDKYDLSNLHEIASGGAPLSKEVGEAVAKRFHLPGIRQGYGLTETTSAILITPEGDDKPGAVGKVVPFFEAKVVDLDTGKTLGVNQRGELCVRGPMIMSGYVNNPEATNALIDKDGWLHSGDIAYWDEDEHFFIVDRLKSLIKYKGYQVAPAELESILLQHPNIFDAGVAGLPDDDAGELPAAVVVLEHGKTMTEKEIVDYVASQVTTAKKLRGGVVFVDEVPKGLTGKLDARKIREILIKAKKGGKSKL
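Material: luciferase plus luciferin reagent, cell-free. Medium: PBS buffer for ATP. Also added: ATP substrate, dispensed from a 10.24 µM working solution in PBS. Doses: test compounds dosed from 2 mM stocks in 100% DMSO. Incubation: 10 min post-reagent at room temperature. Technique: light output (luminescence). Read-out basis: luminescence gain marking luciferase activators.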
APP 5'UTR act – activates APP 5'UTR luciferase reporter. activation, % at 2 µM. hit rate 1% among 190,000. SH-SY5Y APP 5'UTR luciferase reporter, luminescence; zero percent = DMSO vehicle wells. AID 1276;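 active means activation above a set limit, based on mean plus 3 SD of controls, cut at about 140% in these data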
FLuc inhib CS – inhibits firefly luciferase, flagging false hits in luciferase inhibition screens | P08659 | ATPLite firefly luciferase biochemical luminescence, 10 min | inhibition, % at 10 µM | hit rate 1.5% among 200,000;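 active means inhibition above about 50% when tested at 10 µM, limit read from the data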
SDO1 yeast rescue – compounds rescuing growth of sdo1-depleted yeast, bone marrow failure model; S. cerevisiae sdo1-depleted JHY4D growth rescue, OD600 30 h; stronger effect = higher value; pdr5 snq2 efflux-pump mutant strain; z-score at 10 µM; hit rate 0.21% among 140,000;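 active means z-score above 3 at both the 24 hr and the 30 hr optical density reads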
NF-kB neuron act – raises NF-kB expression in human neuronal cells. NF-kB reporter expression; stronger effect = higher value. fold change at 12.5 µM. hit rate 1.6% among 190,000; in the data active means fold change above about 3.3
STAT1 activator – increases IFN-gamma driven STAT1 reporter signal; NIH 3T3 STAT1-luciferase reporter, luminescence; 100% = IFN-gamma alone, no compound; activation (% of control), % at 5.5 µM; hit rate 2.6% among 200,000; AID 932;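 active means activation above the screen-wide mean activation plus 3 SD, cut at about 130% in these data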
Large screens that a line does not name were inactive. An excerpt weighted towards active compounds, which were near 4.3% of everything screened.

CCc1ccccc1NC(=O)Nc1cc(F)ccc1F	none (no result: SDO1 yeast rescue)
CC[n+]1c(C)n(-c2ccccc2)c2ccc(C(=O)OC)cc21	none (no result: SDO1 yeast rescue)
Cc1ccc2nc(-c3ccc(NC(=O)CNC4CC4)cc3)sc2c1	APP 5'UTR act 199, NF-kB neuron act 5.3 (no result: SDO1 yeast rescue)
COc1ccc(/C=C/C(=O)c2ccc(O)cc2)cc1	FLuc inhib CS 75 (no result: SDO1 yeast rescue)
Cn1nnc(NC(=O)c2ccc(C(C)(C)C)cc2)n1	FLuc inhib CS 80
CCOC(=O)c1sc(NC(=O)C2CCC2)cc1C	FLuc inhib CS 50.1 (no result: SDO1 yeast rescue)
CCC(Sc1nc(C)cc(C)n1)C(=O)NC1=NN=C(c2ccc(C)cc2)CS1 (configuration not stated)	none
O=c1oc2ccccc2c(NCCO)c1[N+](=O)[O-]	none (no result: SDO1 yeast rescue)
O=C(CN1CCCc2ccccc21)Nc1ccc(F)cc1[N+](=O)[O-]	none (no result: SDO1 yeast rescue)
Cc1ccc(CC2CC(=O)N(Cc3ccco3)C2=O)cc1 (configuration not stated)	NF-kB neuron act 4.3, STAT1 activator 142
CN(C)c1ccc(C(=S)NCc2ccco2)cc1	NF-kB neuron act 8.07, STAT1 activator 133.7
O=c1c2ccccc2nc2ccc(N3CCOCC3)nn12	none
O=Cc1c(Sc2ccccn2)nc2ccccn2c1=O	none
CN1C2C=C3C(C#N)=C(N)C(C#N)(C#N)[C@H](c4c(F)cccc4F)[C@H]3C1CC2 (some centres not stated)	none
O=C(Nc1ccc(Cl)cn1)c1cccc(F)c1	NF-kB neuron act 3.6, STAT1 activator 146
Cc1cccc(NC(=O)c2ccc(N3CCCCC3)c([N+](=O)[O-])c2)n1	APP 5'UTR act 159, NF-kB neuron act 5.2, STAT1 activator 144
CCOC(=O)c1ccc(COC(=O)c2ccc(-c3nnc(-c4ccccc4)o3)cc2)o1	STAT1 activator 129.5 (no result: FLuc stim CS, FLuc inhib CS, SDO1 yeast rescue, NF-kB neuron act)
COc1ccc(-c2nnc(-c3ccc(N)cc3)o2)cc1	FLuc inhib CS 68.0, NF-kB neuron act 5.72, STAT1 activator 140.1
CN(C)C(=S)N=Nc1[nH]c2ccccc2c1O	STAT1 activator 176 (no result: SDO1 yeast rescue)
Cc1ccc(Oc2ccc(Oc3ccc(C)cc3)nn2)cc1	none
CC(C)(C)c1ccc(/C=C/C(=O)Nc2nncs2)cc1	APP 5'UTR act 168
Cc1nc2cc(NC(=O)CCS(=O)(=O)c3ccccc3)ccc2s1	STAT1 activator 150
Cc1ccc(/S(C)=N/S(=O)(=O)c2ccc(C)cc2)cc1 (configuration not stated)	none
N#CCC(=O)Nc1ccc(C(=O)OCC(=O)Nc2cccc(C(F)(F)F)c2)cc1	none (no result: SDO1 yeast rescue)
CCOC(=O)C1=C(C)Nc2sc(C(=O)c3ccc(OC)cc3)c(N)c2C1c1ccc(C(=O)OC)cc1 (configuration not stated)	none
O=C(OCc1nc2ccccc2s1)c1cccs1	STAT1 activator 136.9
COC(=O)c1nn(-c2ccc(OC)cc2)c(=O)cc1Oc1cccc(Cl)c1	none (no result: APP 5'UTR act)
C=CCn1c(C)cc(C(=O)COC(=O)COc2ccccc2C#N)c1C	none
O=C(Nc1nc2c(s1)CN(Cc1ccccc1)CC2)c1cccc(S(=O)(=O)N2CCc3ccccc32)c1	none
CN(C)c1ccc(/C=N/NC(=O)c2ccccc2Cl)cc1	none
CC(C)(C)c1ccc(-c2nc(-c3ccncc3)no2)cc1	APP 5'UTR act 216, STAT1 activator 130
Cc1cccc(N(CC(O)CON=C2c3ccccc3-c3ccccc32)S(C)(=O)=O)c1 (configuration not stated)	none
Cn1c(N/N=C/c2cc3ccccc3nc2Cl)nc2ccccc21	FLuc inhib CS 96
O=C(Nc1ccc(N2CCCC2=O)cc1)c1cccc(F)c1	NF-kB neuron act 5.4, STAT1 activator 138
COc1ccc(-c2csc(NC3=NCCCCC3)n2)cc1	none
CC(=O)c1cccc(NC(=O)c2cc3ccccn3n2)c1	FLuc inhib CS 71.7
CC(C)CCNC(=O)C1CC(c2cccc([N+](=O)[O-])c2)=NO1 (configuration not stated)	none
CCCN(CCC)S(=O)(=O)c1ccc(C(=O)NCc2n[nH]c(=S)n2-c2ccc(Cl)c(Cl)c2)cc1	none (no result: SDO1 yeast rescue)
O=C(CCc1nnc(Cc2cccc(C(F)(F)F)c2)o1)NCC(F)(F)F	none (no result: SDO1 yeast rescue)
CCOc1ccc(C(=O)Nc2nnn(CC)n2)cc1	FLuc inhib CS 60
COC(=O)c1ccccc1NC(=S)N(Cc1ccc2c(c1)OCO2)Cc1cc2cc(OC)ccc2[nH]c1=O	none
COc1ccc(NC(=O)CSc2nc(N)c3cc4c(nc3n2)CCCC4)cc1	FLuc inhib CS 62
CCc1ccc(-c2cc(-c3n[nH]c(=S)n3CC)c3ccccc3n2)cc1	FLuc inhib CS 63.9
Cc1cc(C)cc(C(=O)NCC(=O)OCC(=O)NCC(F)(F)F)c1	none (no result: SDO1 yeast rescue)
O=C(/C=C\Nc1cccc(F)c1)c1cccs1	APP 5'UTR act 189, FLuc inhib CS 79, NF-kB neuron act 7.7, STAT1 activator 149
O=C(Nc1ccc2sccc2c1)c1cccc(N2C(=O)CCC2=O)c1	STAT1 activator 140 (no result: SDO1 yeast rescue)
COc1ccc(C(=O)O/N=C2\CCCc3nonc32)cc1	none
CCc1ccc(NC(=O)Nc2cccs2)cc1	FLuc inhib CS 85, NF-kB neuron act 3.8, STAT1 activator 134
Cc1ccc(S(=O)(=O)N2CCOCC2)cc1NC(=O)COC(=O)Cc1ccsc1	none
CCCCC(=O)OCC(=O)c1ccc(OCC)cc1	FLuc inhib CS 53
Oc1ccccc1C1Nc2cccc3cccc(c23)N1	FLuc inhib CS 64
Nc1c(N=Nc2ccccc2F)c(=O)[nH]n1-c1ccccc1	STAT1 activator 134
O=C(COC(=O)c1cc(=O)[nH]c2ccccc12)NC(=O)NC1CCCCC1	none
O=S1(=O)CC(O)C(Nc2ccccc2)C1 (configuration not stated)	none
O=C1c2ccccc2C(=O)N1Cc1cc(-c2ccccc2)no1	none
CC(=O)OCCCNc1cc(Sc2nc3ccccc3s2)c2nonc2c1[N+](=O)[O-]	STAT1 activator 131.6
Cc1cc(C)n(CC(O)COc2ccc(OCC(O)Cn3nc(C)cc3C)cc2)n1 (configuration not stated)	none (no result: FLuc stim CS, FLuc inhib CS, SDO1 yeast rescue, NF-kB neuron act)
O=C(NCC1CCCO1)c1ccc2nc(N3CCCCC3)sc2c1 (configuration not stated)	STAT1 activator 130
COc1ccc(C(=O)Nn2cnc3ccccc3c2=O)c(OC)c1	STAT1 activator 141.1
C=CCn1c(C)cc(C(=O)COC(=O)[C@@H](NC(=O)c2ccccc2Cl)C(C)C)c1C	FLuc inhib CS 96.5
O=C(NNC(=S)Nc1ccc(Cl)cc1)c1cccs1	STAT1 activator 131 (no result: SDO1 yeast rescue)
O=C(Nc1nc(=O)c2ccccc2s1)c1ccccc1	FLuc inhib CS 59.8, NF-kB neuron act 3.65, STAT1 activator 137.9
Cc1ccc(C2/C(=C(/O)c3cnn(-c4ccccc4)c3C)C(=O)C(=O)N2CCN2CCOCC2)o1 (configuration not stated)	none
C(=C\c1ccc2ccccc2n1)/c1ccccc1	APP 5'UTR act 176 (no result: FLuc stim CS, FLuc inhib CS, SDO1 yeast rescue, NF-kB neuron act, STAT1 activator)
CC(C)(C)c1csc(NC(=O)Nc2ccccc2)n1	NF-kB neuron act 4.9, STAT1 activator 136 (no result: SDO1 yeast rescue)
Cn1nnnc1NCc1cccc(Cl)c1Cl	none (no result: SDO1 yeast rescue)
CC1CCN(C(=O)Cn2nnc(-c3cccs3)n2)CC1	STAT1 activator 129 (no result: SDO1 yeast rescue)
CCOc1ccc(C(=O)Nc2cccc(C)n2)cc1	APP 5'UTR act 144, FLuc inhib CS 79, NF-kB neuron act 4.6
O=c1c(Cl)c(N2CCCCC2)cnn1-c1nc2ccccc2[nH]1	FLuc inhib CS 97
Cc1ccc(-c2nc(NCc3ccco3)n(S(C)(=O)=O)n2)cc1	STAT1 activator 144 (no result: SDO1 yeast rescue)
